According to ChEMBL document CHEMBL3393003, “1,2,3,9b-Tetrahydro-5H-imidazo[2,1-a]isoindol-5-ones as a new class of respiratory syncytial virus (RSV) fusion inhibitors. Part 2: identification of BTA9881 as a preclinical candidate” (Bioorg Med Chem Lett, 2015):
≈ marks a conversion by molar mass, not a printed value. Blank lines part the entries; values can stand above or below the compound they belong to. Calls of active or inactive are those of the source. The rule behind the calls is not given here.

Columns and labels:
[1] = test system: Respiratory syncytial virus; experiment: Antiviral activity against respiratory syncytial virus A2 infected in human Hep2 cells assessed as reduction in virus-induced cytopathic effect after 5 days by MTT assay; assay type: functional, organism-based; conditions: A2, HEp-2, 120 h
How it was run: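 HEp2 cells (1.0 × 10⁴/well) infected at low moi (RSV A2 at moi 0.01) and added to serial compound dilutions; incubated 5 days at 37 °C, 5% CO₂. CPE read by MTT (1 mg/ml) metabolism after 2 h incubation.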

[2] = Cytotoxicity against human Hep2 cells assessed as reduction in cell viability after 5 days by MTT assay; assay type: cell-based, HEp-2
How it was run: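 Uninfected HEp2 cells (1.0 × 10⁴/well) exposed to serial compound dilutions for 5 days at 37 °C, 5% CO₂. Viability read by MTT (1 mg/ml) metabolism after 2 h incubation.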

[3] = Elimination half life in Sprague-Dawley rat at 3.1 mg/kg, iv; assay type: ADME, organism-based; parameters: dose 3.1 mg/kg, route intravenous; conditions: in vivo, read-out: beta t1/2 (converted)
How it was run: (§1)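 Male Sprague Dawley rats given one IV dose. 3.1 mg/kg: n = 1, in 40% propylene glycol, 10% ethanol and 0.4% Tween80 in water. 2.1 mg/kg: n = 2, in 20 mM citrate (pH 2.6) with 5% glucose and 10% DMSO. Total clearance, Vz and T1/2 derived from plasma levels.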

[4] = Total clearance in Sprague-Dawley rat at 3.1 mg/kg, iv; assay type: ADME, organism-based; parameters: dose 3.1 mg/kg, route intravenous; conditions: in vivo; how it was run: as §1
[5] = Apparent volume of distribution in Sprague-Dawley rat at 3.1 mg/kg, iv; assay type: ADME, organism-based; parameters: dose 3.1 mg/kg, route intravenous; conditions: in vivo, read-out: Vz; how it was run: as §1
[6] = Cmax in Sprague-Dawley rat at 18 mg/kg, po; assay type: ADME, organism-based; parameters: dose 18 mg/kg, route oral; conditions: in vivo
How it was run: (§2)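 Male Sprague Dawley rats, n = 2, oral dose as suspension with carboxymethylcellulose. Cmax (µM), T1/2 and F (%) derived from plasma levels.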

[7] = Half life in Sprague-Dawley rat at 18 mg/kg, po; assay type: ADME, organism-based; parameters: dose 18 mg/kg, route oral; conditions: in vivo; how it was run: as §2
[8] = Oral bioavailability in Sprague-Dawley rat at 18 mg/kg; assay type: ADME, organism-based; conditions: in vivo; how it was run: as §2
[9] = test system: Respiratory syncytial virus; experiment: Potency shift index, ratio of EC50 for respiratory syncytial virus A2 infected in human Hep2 in presence of 1.5 mg/mL Alpha-1-acid glycoprotein to EC50 for respiratory syncytial virus A2 infected in human Hep2 in absence of Alpha-1-acid glycoprotein; assay type: functional
[10] = test system: Respiratory syncytial virus; experiment: Antiviral activity against respiratory syncytial virus Long infected in human Hep2 cells assessed as reduction in virus-induced cytopathic effect after 5 days by MTT assay; assay type: functional, organism-based; conditions: HEp-2, 120 h
[11] = test system: Respiratory syncytial virus; experiment: Antiviral activity against respiratory syncytial virus B1 infected in human Hep2 cells assessed as reduction in virus-induced cytopathic effect after 5 days by MTT assay; assay type: functional, organism-based; conditions: B1, HEp-2, 120 h
[12] = Lipophilicity, log D of the compound at pH 7.4 by chromatography; assay type: physicochemical; conditions: buffer
How it was run: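 Effective logD measured chromatographically on an LC-ABZ column, octanol-saturated mobile phase at pH 7.4.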

[13] = Kinetic solubility in 0.01M HCl buffer at pH 2.0 by nephelometry; assay type: physicochemical; conditions: read-out: Kinetic_solubility
How it was run: (§3)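 Compound dissolved in DMSO and added to 0.01 M HCl (pH 2) or pH 6.5 isotonic phosphate buffer, 1% final DMSO. Solubility range determined by nephelometry.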

[14] = Kinetic solubility in isotonic phosphate buffer at pH 6.5 by nephelometry; assay type: physicochemical; conditions: read-out: Kinetic_solubility; how it was run: as §3
[15] = Elimination half life in Sprague-Dawley rat at 1.1 mg/kg, iv; assay type: ADME, organism-based; parameters: dose 1.1 mg/kg, route intravenous; conditions: in vivo, read-out: beta t1/2 (converted)
[16] = Plasma clearance in Sprague-Dawley rat at 1.1 mg/kg, iv; assay type: ADME, organism-based; parameters: dose 1.1 mg/kg, route intravenous
[17] = Apparent volume of distribution in Sprague-Dawley rat at 1.1 mg/kg, iv; assay type: ADME, organism-based; parameters: dose 1.1 mg/kg, route intravenous; conditions: in vivo, read-out: Vz
[18] = Elimination half life in Sprague-Dawley rat at 20 mg/kg, po; assay type: ADME, organism-based; parameters: dose 20 mg/kg, route oral; conditions: in vivo, read-out: beta t1/2 (converted)
How it was run: (§4)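 Male Sprague Dawley rats, n = 2, oral dose as suspension in hydroxypropylmethylcellulose, in carboxymethylcellulose, or in 0.5% HPMC/0.5% benzyl alcohol/0.4% Tween80. Cmax (µM), T1/2 and F (%) derived from plasma levels.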

[19] = Cmax in Sprague-Dawley rat at 20 mg/kg, po; assay type: ADME, organism-based; parameters: dose 20 mg/kg, route oral; conditions: in vivo; how it was run: as §4
[20] = Oral bioavailability in Sprague-Dawley rat at 20 mg/kg; assay type: ADME, organism-based; conditions: in vivo; how it was run: as §4
[21] = Elimination half life in Sprague-Dawley rat at 2.1 mg/kg, iv; assay type: ADME, organism-based; parameters: dose 2.1 mg/kg, route intravenous; conditions: in vivo, read-out: beta t1/2 (converted); how it was run: as §1
[22] = Total clearance in Sprague-Dawley rat at 2.1 mg/kg, iv; assay type: ADME, organism-based; parameters: dose 2.1 mg/kg, route intravenous; conditions: in vivo; how it was run: as §1
[23] = Apparent volume of distribution in Sprague-Dawley rat at 2.1 mg/kg, iv; assay type: ADME, organism-based; parameters: dose 2.1 mg/kg, route intravenous; conditions: in vivo, read-out: Vz; how it was run: as §1
[24] = Cmax in Sprague-Dawley rat at 21 mg/kg, po; assay type: ADME, organism-based; parameters: dose 21 mg/kg, route oral; conditions: in vivo; how it was run: as §2
[25] = Half life in Sprague-Dawley rat at 21 mg/kg, po; assay type: ADME, organism-based; parameters: dose 21 mg/kg, route oral; conditions: in vivo; how it was run: as §2
[26] = Oral bioavailability in Sprague-Dawley rat at 21 mg/kg; assay type: ADME, organism-based; conditions: in vivo; how it was run: as §2
[27] = Elimination half life in Sprague-Dawley rat at 8.8 mg/kg, iv; assay type: ADME, organism-based; parameters: dose 8.8 mg/kg, route intravenous; conditions: in vivo, read-out: beta t1/2 (converted)
[28] = Plasma clearance in Sprague-Dawley rat at 8.8 mg/kg, iv; assay type: ADME, organism-based; parameters: dose 8.8 mg/kg, route intravenous
[29] = Apparent volume of distribution in Sprague-Dawley rat at 8.8 mg/kg, iv; assay type: ADME, organism-based; parameters: dose 8.8 mg/kg, route intravenous; conditions: in vivo, read-out: Vz
[30] = Elimination half life in Sprague-Dawley rat at 19 mg/kg, po; assay type: ADME, organism-based; parameters: dose 19 mg/kg, route oral; conditions: in vivo, read-out: beta t1/2 (converted); how it was run: as §4
[31] = Cmax in Sprague-Dawley rat at 19 mg/kg, po; assay type: ADME, organism-based; parameters: dose 19 mg/kg, route oral; conditions: in vivo; how it was run: as §4
[32] = Oral bioavailability in Sprague-Dawley rat at 19 mg/kg; assay type: ADME, organism-based; conditions: in vivo; how it was run: as §4
[33] = test system: Respiratory syncytial virus; experiment: Antiviral activity against respiratory syncytial virus A2 by plaque reduction assay; assay type: functional, organism-based
[34] = test system: Respiratory syncytial virus; experiment: Antiviral activity against respiratory syncytial virus A2 by yield reduction assay; assay type: functional, organism-based
[35] = test system: Respiratory syncytial virus; experiment: Antiviral activity against respiratory syncytial virus A2 assessed as inhibition of early virus replication cycle by time of addition assay; assay type: functional, organism-based
[36] = Oral bioavailability in dog; assay type: ADME, organism-based, Canis lupus familiaris; conditions: in vivo
[37] = test system: Respiratory syncytial virus; experiment: Resistance index, ratio of EC50 for drug resistant respiratory syncytial virus B1 expressing F protein L141F mutant to EC50 for wild type Respiratory syncytial virus B1; assay type: functional
[38] = test system: Respiratory syncytial virus; experiment: Resistance index, ratio of EC50 for drug resistant respiratory syncytial virus Long expressing F protein Q494L mutant to EC50 for wild type Respiratory syncytial virus Long
[39] = test system: Respiratory syncytial virus; experiment: Resistance index, ratio of EC50 for VP-14637 resistant respiratory syncytial virus Long expressing F protein D489Y mutant to EC50 for wild type Respiratory syncytial virus Long

- half-life [3]: 11 h
- clearance [4]: 2.2 mL/min/kg
- Vd [5]: 2.1 L/kg
- Cmax [6]: 9.3 µM
- half-life [7]: 11 h
- bioavailability [8]: 57%
SMILES: Cn1cc(C(=O)N2CCN3C(=O)c4cc[n+]([O-])cc4[C@@]32c2ccc(Cl)cc2)c(C(F)(F)F)n1
- EC50 [1]: 10 nM
- CC50 at 120 h [2]: > 5000 nM

- chromatographic logD [12]: 2.8
- solubility kinetic [13]: 50 µg/mL (≈ 132 µM)
- solubility kinetic [14]: > 100 µg/mL
- half-life [15]: 2.4 h
- clearance [16]: 79 mL/min/kg
- Vd [17]: 8.7 L/kg
- half-life [18]: 2.8 h
- Cmax [19]: 0.44 µM
- bioavailability [20]: 21%
SMILES: O=C(c1ccco1)N1CCN2C(=O)c3ccncc3C12c1ccc(Cl)cc1 (racemic)
- EC50 [1]: 120 nM
- Ratio EC50 [9]: 3.6
- CC50 at 120 h [2]: > 19000 nM
- EC50 [10]: 370 nM
- EC50 [11]: 170 nM

- half-life [21]: 1.7 h
- clearance [22]: 7.9 mL/min/kg
- Vd [23]: 1.2 L/kg
- Cmax [24]: 2.5 µM
- half-life [25]: 20 h
- bioavailability [26]: 85%
SMILES: O=C(c1ccc(F)nc1)N1CCN2C(=O)c3cc[n+]([O-])cc3C12c1ccc(Cl)cc1 (racemic)
- EC50 [1]: 150 nM
- CC50 at 120 h [2]: > 17000 nM

SMILES: O=C(c1cccnc1)N1CCN2C(=O)c3ccncc3[C@]12c1ccc(Cl)cc1 [BTA-9881]
- EC50 [1]: 48 nM
- EC50 [10]: 59 nM
- EC50 [11]: 160 nM
- chromatographic logD [12]: 2.1
- solubility kinetic [13]: > 100 µg/mL
- solubility kinetic [14]: 50 µg/mL (≈ 128 µM)
- half-life [27]: 4.5 h
- clearance [28]: 4.5 mL/min/kg
- Vd [29]: 1.7 L/kg
- half-life [30]: 4.5 h
- Cmax [31]: 23 µM
- bioavailability [32]: 100%
- Activity [33]: Active
- Activity [34]: Active
- Activity [35]: Active
- bioavailability [36]: 100%
- Ratio EC50 [37]: >100
- Ratio EC50 [38]: 40
- Ratio EC50 [39]: >1800
